From paper PMC1557817 (Nucleic Acids Research, 2006)
Read-outs that look alike come from different tables or passages of the source. Each block holds one molecule with its values, some of them ahead of it.

Assays:
human eRF3 = human eRF3 (Homo sapiens, UniProt P15170); assay: ITC binding of ligands to eRF3
In short: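 Run at 25°C in phosphate buffer pH 7.5 (25 mM K2HPO4, 0.1 M KCl, 10% glycerol, 1 mM DTT), MgCl2 0–10 mM. Cell: 6–15 μM His-tagged human eRF3 (aa 139–637), alone or with full-length eRF1, both E. coli-expressed. Syringe: ligand at 50–300 μM, 10 μl injections. Dilution heat subtracted; one-set-of-sites fit gave Ka and ΔH; ΔG and ΔS calculated; 2–4 repeats.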

prokaryotic RF3 = settings: 5 mM Mg^2+ ref 28; cited from earlier work
S.pombe eRF3 = settings: 2.0–2.5 mM Mg^2+ ref 24; cited from earlier work
eRF1•eRF3 = eRF1•eRF3 (Homo sapiens, UniProt P15170); assay: ITC binding of guanine nucleotides to the eRF1•eRF3 complex
eRF3•GDP = eRF3•GDP (Homo sapiens, UniProt P15170); assay: ITC binding of ligands to the eRF3•GDP complex; settings: absence of eRF1
eRF1•eRF3•GDP = eRF1•eRF3•GDP (Homo sapiens, UniProt P15170); assay: Displacement ITC: eRF1•eRF3 saturated with GDP titrated with GTP; settings: Tris buffer, 2 mM Mg^2+, competitive ligand binding model
In short: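 Proteins: human eRF1 and truncated human eRF3 (aa 139–637), both with a C-terminal His6 tag, expressed in E. coli, purified by Ni-NTA then anion exchange, and dialysed into assay buffer. Method: eRF1•eRF3 in the cell was saturated with one HPLC-purified nucleotide, then titrated with 10 μl aliquots of the other. K2 = Kapp(1 + K1[L1]). Run at 25°C, pH 7.5; dilution heats subtracted; 2–4 runs.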

[1] = target: truncated human eRF3 (amino acids 139-637), C-terminal hexahistidine (human) (UniProt P15170); assay: ITC
[2] = target: truncated human eRF3 (amino acids 139-637), C-terminal hexahistidine (human) (UniProt P15170); assay: ITC; remark: listed apart in the source

- fold increase of Kd at 2 mM Mg^2+ versus absence of Mg^2+ (human eRF3; both phosphate and Tris buffers): 1.7 fold
Molecule: Nc1nc2c(ncn2[C@@H]2O[C@H](COP(=O)(O)OP(=O)(O)O)[C@@H](O)[C@H]2O)c(=O)[nH]1 [GDP]
- Kd (prokaryotic RF3): 5.5 nM
- affinity of GDP for yeast eRF3 (in words) (S.pombe eRF3): lost

- constant of GTP binding relative to that of GDP binding (eRF1•eRF3; 2.0 mM Mg^2+): four times higher
- fold increase of GTP affinity by Mg^2+ (eRF1•eRF3; physiological Mg^2+ versus absence of Mg^2+): 6 fold
- GTP binding to eRF3•GDP (in words) (eRF3•GDP): no binding was detected
- GTP binding constant (eRF1•eRF3•GDP): 1.8e+06 M⁻¹
Molecule: Nc1nc2c(ncn2[C@@H]2O[C@H](COP(=O)(O)OP(=O)(O)OP(=O)(O)O)[C@@H](O)[C@H]2O)c(=O)[nH]1 [GTP]
- GTP binding, direct titration (in words) (eRF1•eRF3; Tris buffer): signal is too low to be measured directly
- GTP binding to eRF3 (in words) (human eRF3; phosphate or Tris, absence and presence of 2 mM Mg^2+): failed to reveal any measurable GTP binding

- dHobs (observed, not corrected for protonation) [1]: -19.2 kcal/mol
- stoichiometry N [1]: 0.47
- dHobs (observed, not corrected for protonation) [2]: -13.5 kcal/mol
Molecule: human eRF1 (wild-type), C-terminal hexahistidine (from UniProt P62495 1-437) (natural protein)
